Laboratory results: ChEMBL document CHEMBL3112527, “Quinoline-pyrimidine hybrids: synthesis, antiplasmodial activity, SAR, and mode of action studies” (J Med Chem, 2014)
Converted amounts (≈) assume the structure as drawn. The source made the active and inactive calls. No cut-off for these calls is given here.

Key:
[1] = test system: Sindbis virus; assay: Antiviral activity against Sindbis virus infected in African green monkey Vero cells assessed as inhibition of virus-induced cytopathicity; type: functional, organism-based
[2] = test system: Human betaherpesvirus 5; assay: Antiviral activity against Cytomegalovirus Davis infected in HEL cells assessed as inhibition of virus-induced cytopathicity; type: functional, organism-based
[3] = test system: Punta Toro virus; assay: Antiviral activity against Punta Toro virus infected in African green monkey Vero cells assessed as inhibition of virus-induced cytopathicity; type: functional, organism-based
Summary of the method: (§1)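 Confluent monolayers (HEL, Vero, HeLa or CrFK, as applicable) were inoculated with 100 CCID50 of virus, with 1 CCID50 being the dose that infects 50% of cultures. Infection ran in the presence of varying compound concentrations. Inhibition of virus-induced cytopathicity was scored against infected cultures left untreated.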

[4] = test system: Vesicular stomatitis virus; assay: Antiviral activity against Vesicular stomatitis virus infected in human HeLa cells assessed as inhibition of virus-induced cytopathicity; type: functional, organism-based
Summary of the method: (§2)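 Confluent monolayers in 96-well plates were inoculated with 100 CCID50 of virus in the presence of varying concentrations of compound. Read-out was inhibition of virus-induced cytopathicity, compared with untreated infected cultures. Cytotoxicity was judged microscopically or by MTT viability staining.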

[5] = test system: Coxsackievirus B4; assay: Antiviral activity against Coxsackievirus B4 infected in African green monkey Vero cells assessed as inhibition of virus-induced cytopathicity; type: functional, organism-based; summary of the method: as §1
[6] = test system: Influenza A virus H3N2; assay: Antiviral activity against Influenza A virus H3N2 infected in MDCK cells assessed as inhibition of virus-induced cytopathicity; type: functional, organism-based; summary of the method: as §2
[7] = Aqueous solubility of the compound in PBS buffer at pH 7.4 after 24 hrs by HPLC analysis; type: physicochemical; conditions: pH 7.4, 24 h
[8] = test system: Human alphaherpesvirus 3; assay: Antiviral activity against Varicella-zoster virus infected in HEL cells assessed as inhibition of virus-induced cytopathicity; type: functional, organism-based
[9] = Cytotoxicity against human HeLa cells assessed as alteration of cell morphology by microscopic analysis; type: cell-based; conditions: read-out: MIC
Summary of the method: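 Cells (Vero, HEL, MDCK or HeLa) were exposed to a range of sample concentrations. The value reported is the concentration required to cause a microscopically detectable alteration of normal cell morphology.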

[10] = test system: Human alphaherpesvirus 1; assay: Antiviral activity against thymidine kinase-negative acyclovir-resistant HSV-1 KOS infected in HEL cells assessed as inhibition of virus-induced cytopathicity; type: functional, organism-based; summary of the method: as §2
[11] = Cytotoxicity against cat CRFK cells assessed as cell viability by MTS assay; type: cell-based, Felis catus
Summary of the method: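 CRFK cells were exposed to varying sample concentrations. Cell viability was measured with the colorimetric formazan-based MTS assay, and the 50% cytotoxic concentration (CC50) was derived from it.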

[12] = test system: Influenza A virus; assay: Antiviral activity against influenza A virus H1N1 infected in MDCK cells assessed as inhibition of virus-induced cytopathicity; type: functional, organism-based; summary of the method: as §2
[13] = test system: Vaccinia virus; assay: Antiviral activity against Vaccinia virus infected in HEL cells assessed as inhibition of virus-induced cytopathicity; type: functional, organism-based; conditions: Orthopoxvirus vaccinia; summary of the method: as §2
[14] = test system: Human alphaherpesvirus 1; assay: Antiviral activity against HSV-1 KOS infected in HEL cells assessed as inhibition of virus-induced cytopathicity; type: functional, organism-based; summary of the method: as §1
[15] = test system: Mammalian orthoreovirus 1; assay: Antiviral activity against Reovirus 1 infected in African green monkey Vero cells assessed as inhibition of virus-induced cytopathicity; type: functional, organism-based; summary of the method: as §1
[16] = test system: Plasmodium falciparum; assay: Antiplasmodial activity against chloroquine-resistant asexual erythrocytic stage of Plasmodium falciparum Dd2 assessed as parasite growth inhibition by lactate dehydrogenase assay; type: functional, organism-based
Summary of the method: (§3)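 Parasite lactate dehydrogenase assay (modified Makler method). Samples held as 20 mg/mL stocks in DMSO, diluted on test day. Full dose-response: starting at 10 μg/mL, 2-fold serial dilution in complete medium over 10 concentrations down to 0.02 μg/mL. Chloroquine, artesunate and MMV390048 served as references. IC50 from nonlinear dose-response curve fitting; mean of three independent experiments.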

[17] = Solubility of the compound in octanol at pH 7.4 by HPLC analysis; type: physicochemical
[18] = test system: Vesicular stomatitis virus; assay: Antiviral activity against Vesicular stomatitis virus infected in HEL cells assessed as inhibition of virus-induced cytopathicity; type: functional, organism-based; summary of the method: as §2
[19] = Selectivity index, ratio of CC50 for cat CRFK cells to IC50 for chloroquine-resistant asexual erythrocytic stage of Plasmodium falciparum Dd2; type: functional
Summary of the method: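 Ratio of CRFK CC50 (μM) to Dd2 IC50 […]. CC50 is the 50% cytotoxic concentration in feline kidney CRFK cells, measured as cell viability by colorimetric formazan-based MTS assay. Dd2 IC50 is from the parasite LDH growth-inhibition assay.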

[20] = test system: Feline coronavirus; assay: Antiviral activity against Feline coronavirus infected in cat CRFK cells assessed as inhibition of virus-induced cytopathicity; type: functional, organism-based; summary of the method: as §1
[21] = test system: Human respirovirus 3; assay: Antiviral activity against parainfluenza virus 3 infected in African green monkey Vero cells assessed as inhibition of virus-induced cytopathicity; type: functional, organism-based; summary of the method: as §1
[22] = test system: Felid alphaherpesvirus 1; assay: Antiviral activity against Feline herpesvirus infected in cat CRFK cells assessed as inhibition of virus-induced cytopathicity; type: functional, organism-based; summary of the method: as §1
[23] = test system: Plasmodium falciparum; assay: Antiplasmodial activity against chloroquine-sensitive asexual erythrocytic stage of Plasmodium falciparum D10 assessed as parasite growth inhibition by lactate dehydrogenase assay; type: functional, organism-based; summary of the method: as §3
[24] = test system: Coxsackievirus B4; assay: Antiviral activity against Coxsackievirus B4 infected in human HeLa cells assessed as inhibition of virus-induced cytopathicity; type: functional, organism-based; summary of the method: as §1
[25] = test system: Human alphaherpesvirus 2; assay: Antiviral activity against HSV-2 G infected in HEL cells assessed as inhibition of virus-induced cytopathicity; type: functional, organism-based; conditions: strain G; summary of the method: as §1
[26] = test system: Respiratory syncytial virus; assay: Antiviral activity against Respiratory syncytial virus infected in human HeLa cells assessed as inhibition of virus-induced cytopathicity; type: functional, organism-based; summary of the method: as §1
[27] = n-octanol-PBS buffer distribution coefficient, log D of the compound at pH 7.4 after 24 hrs by HPLC analysis; type: physicochemical
[28] = test system: Human betaherpesvirus 5; assay: Antiviral activity against Cytomegalovirus AD169 infected in HEL cells assessed as inhibition of virus-induced cytopathicity; type: functional, organism-based

## Clc1ccc2c(NCCCNc3nccc(N4CCCC4)n3)ccnc2c1
[1]
  inhibition: inactive
[2]
  inhibition: inactive
[3]
  inhibition: inactive
[4]
  inhibition: inactive
[5]
  inhibition: inactive
[6]
  inhibition: inactive
[7]
  solubility: 0.22 µM (≈ 0.0842 µg/mL)
[8]
  inhibition: inactive
[9]
  MCC: 100 µM
[10]
  inhibition: inactive
[11]
  CC50: 49000 nM
[12]
  inhibition: inactive
[13]
  inhibition: inactive
[14]
  inhibition: inactive
[15]
  inhibition: inactive
[16]
  IC50: 151 nM
[17]
  solubility: 1.25 µM (≈ 0.479 µg/mL)
[18]
  inhibition: inactive
[19]
  Ratio CC50/IC50: 327
[20]
  inhibition: inactive
[21]
  inhibition: inactive
[22]
  inhibition: inactive
[23]
  IC50: 28.7 nM
[24]
  inhibition: inactive
[25]
  inhibition: inactive
[26]
  inhibition: inactive
[27]
  logD at 24 h: 0.756
[28]
  inhibition: inactive

## Clc1ccc2c(NCCCCCCCCNc3ccnc(Cl)n3)ccnc2c1
[1]
  inhibition: inactive
[2]
  inhibition: inactive
[3]
  inhibition: inactive
[4]
  inhibition: inactive
[5]
  inhibition: inactive
[6]
  inhibition: inactive
[7]
  solubility: 0.08 µM (≈ 0.0335 µg/mL)
[8]
  inhibition: inactive
[9]
  MCC: 4 µM
[10]
  inhibition: inactive
[11]
  CC50: 8000 nM
[12]
  inhibition: inactive
[13]
  inhibition: inactive
[14]
  inhibition: inactive
[15]
  inhibition: inactive
[16]
  IC50: 883 nM
[17]
  solubility: 2.41 µM (≈ 1.01 µg/mL)
[18]
  inhibition: inactive
[19]
  Ratio CC50/IC50: 9
[20]
  inhibition: inactive
[21]
  inhibition: inactive
[22]
  inhibition: inactive
[23]
  IC50: 912 nM
[24]
  inhibition: inactive
[25]
  inhibition: inactive
[26]
  inhibition: inactive
[27]
  logD at 24 h: 1.48
[28]
  inhibition: inactive

## Clc1ccc2c(NCCCNc3ccnc(N4CCOCC4)n3)ccnc2c1
[1]
  inhibition: inactive
[2]
  inhibition: inactive
[3]
  inhibition: inactive
[4]
  inhibition: inactive
[5]
  inhibition: inactive
[6]
  inhibition: inactive
[7]
  solubility: 0.55 µM (≈ 0.219 µg/mL)
[8]
  inhibition: inactive
[9]
  MCC: 100 µM
[10]
  inhibition: inactive
[11]
  CC50: > 100000 nM
[12]
  inhibition: inactive
[13]
  inhibition: inactive
[14]
  inhibition: inactive
[15]
  inhibition: inactive
[16]
  IC50: 404 nM
[17]
  solubility: 1.27 µM (≈ 0.507 µg/mL)
[18]
  inhibition: inactive
[19]
  Ratio CC50/IC50: >247
[20]
  inhibition: inactive
[21]
  inhibition: inactive
[22]
  inhibition: inactive
[23]
  IC50: 70 nM
[24]
  inhibition: inactive
[25]
  inhibition: inactive
[26]
  inhibition: inactive
[27]
  logD at 24 h: 0.363
[28]
  inhibition: inactive
